Values after ≈ are worked out from the molar mass of the structure shown.
Experiments:
Type in all cases: functional
Candida albicans [1] = test: In vitro antifungal activity against 40 strains of Candida albicans at pH 5.8; value ranges from 128 to >256
Outline: (§1)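 Broth serial-dilution MIC against 40 clinical C. albicans isolates from hospitalized patients, grown in Sabouraud broth at pH 7.2 or 5.8. Cells were pre-grown 18 h at 37 °C, inoculated at 10³/mL, and read at 24 h, 37 °C. Doubling dilutions ran 0.25–256 μg/mL from a DMSO/water solution. MIC was the lowest concentration with no visible growth against a DMSO/water blank.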

Candida [2] = test: Tested in vitro for antifungal activity against Candida species. at pH 5.8; (percent of resistant species at 256 ug/mL)
Outline: (§2)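 Broth serial-dilution test in Sabouraud broth at pH 7.2 or 5.8, against 3 fresh clinical non-albicans isolates (two C. glabrata, one C. krusei). Inocula were 10³/mL, pre-grown 18 h at 37 °C. Compound was twofold-diluted over 0.25–256 µg/mL and read at 24 h, 37 °C for visible growth.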

Candida [3] = test: Tested in vitro for antifungal activity against Candida species. at pH 7.2; (percent of resistant species at 256 ug/mL); outline: as §2
Candida albicans [4] = test: In vitro antifungal activity against 40 strains of Candida albicans at pH 5.8; outline: as §1
[5] = target: Lanosterol 14-alpha demethylase (Candida albicans (strain SC5314 / ATCC MYA-2876) (Yeast), UniProt P10613); test: Anticandida activity- (MIC90 compound) / (MIC90 bifonazole)
Chain of Lanosterol 14-alpha demethylase (P10613 whole entry): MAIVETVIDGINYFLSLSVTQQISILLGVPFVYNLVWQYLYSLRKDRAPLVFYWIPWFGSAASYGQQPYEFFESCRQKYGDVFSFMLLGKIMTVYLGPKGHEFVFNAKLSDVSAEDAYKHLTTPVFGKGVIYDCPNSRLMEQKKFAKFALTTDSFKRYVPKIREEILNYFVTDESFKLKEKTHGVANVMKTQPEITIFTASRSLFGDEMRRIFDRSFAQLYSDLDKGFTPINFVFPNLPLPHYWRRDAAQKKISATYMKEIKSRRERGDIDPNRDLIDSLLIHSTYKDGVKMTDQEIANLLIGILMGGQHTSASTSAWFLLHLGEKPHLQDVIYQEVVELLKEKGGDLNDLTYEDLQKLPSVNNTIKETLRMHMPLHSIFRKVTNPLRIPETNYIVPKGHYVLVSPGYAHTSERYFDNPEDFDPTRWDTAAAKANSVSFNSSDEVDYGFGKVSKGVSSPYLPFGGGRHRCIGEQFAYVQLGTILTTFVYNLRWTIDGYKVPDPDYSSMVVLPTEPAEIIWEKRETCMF

Candida albicans [6] = test: In vitro antifungal activity against 40 strains of Candida albicans at pH 5.8; (percent of resistant species at 256 ug/mL)
Outline: (§3)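 Broth serial-dilution test in Sabouraud broth at pH 7.2 or 5.8, against 40 fresh clinical C. albicans isolates from hospitalized patients. Inocula were 10³/mL, pre-grown 18 h at 37 °C in Sabouraud dextrose broth. Compound from a DMSO/water stock was twofold-diluted over 0.25–256 µg/mL. Visible growth was read at 24 h, 37 °C.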

Candida albicans [7] = test: In vitro antifungal activity against 40 strains of Candida albicans at pH 7.2; (percent of resistant species at 256 ug/mL); outline: as §3
Candida albicans [8] = test: In vitro antifungal activity against 40 strains of Candida albicans at pH 7.2; minimum inhibitory concentration; value ranges from 128 to >256; outline: as §1
Candida [9] = test: Tested in vitro for antifungal activity against Candida species. at pH 5.8
Outline: (§4)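 Liquid serial-dilution MIC against 3 freshly isolated clinical Candida strains (two C. glabrata, one C. krusei) in Sabouraud broth at pH 7.2 or 5.8. Inoculum was 10³/mL after 18 h pre-culture at 37 °C, read at 24 h, 37 °C. Range was 0.25–256 μg/mL. Endpoint was no visible growth versus a DMSO/water blank.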

Candida [10] = test: Tested in vitro for antifungal activity against Candida species. at pH 7.2
Outline: (§5)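 Fresh clinical isolates (two C. glabrata, one C. krusei) were pre-grown 18 h at 37 °C in Sabouraud dextrose broth. Broth double-dilution was run in Sabouraud broth at pH 5.8 or 7.2 over 0.25–256 µg/mL from a DMSO/water stock, with 10³/mL inoculum.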

Candida albicans [11] = test: In vitro antifungal activity against 40 strains of Candida albicans at pH 7.2; outline: as §1
Candida albicans [12] = test: In vitro antifungal activity against 40 strains of Candida albicans at pH 5.8; value ranges from 128 to >256.; outline: as §1
Candida albicans [13] = test: In vitro antifungal activity against 40 strains of Candida albicans at pH 7.2; minimum inhibitory concentration value ranges from 128 to >256; outline: as §1
Candida [14] = test: Tested in vitro for antifungal activity at pH 5.8; range is >250
Outline: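 Serial two-fold broth dilution was run in Sabouraud broth at pH 5.8 over 0.25–256 µg/mL, against clinical Candida isolates (40 C. albicans; 2 C. glabrata plus 1 C. krusei). Inoculum was 10³/mL after 18 h pre-culture at 37 °C. No visible growth versus a DMSO/water blank was read at 24 h, 37 °C; the range spans per-strain MICs.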

Candida [15] = test: In vitro antifungal activity against candida Spp (Candida glabrata, Candida krusei) at pH 5.8,(percent of resistant species at 256 ug/mL); outline: as §2
Candida albicans [16] = test: In vitro antifungal activity against 40 strains at pH 7.2 minimum inhibitory concentration
Outline: (§6)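 Inocula were 10³/mL, pre-grown 18 h at 37 °C. MIC is the lowest concentration with no visible growth versus a DMSO/water blank at 24 h, 37 °C. The mean MIC is ΣMICi over the total strain number; MIC50/MIC90 cover 50%/90% of strains.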

Candida [17] = test: Tested in vitro for antifungal activity against candida Spp (Candida glabrata, Candida krusei) at pH 7.2 (percent of resistant species at 256 ug/mL); outline: as §2
Candida albicans [18] = test: In vitro antifungal activity against 40 strains at pH 7.2; outline: as §6
Candida albicans [19] = test: In vitro antifungal activity against 40 strains at pH 7.2,(percent of resistant species at 256 ug/mL); outline: as §3
Candida [20] = test: Tested In vitro for antifungal activity against candida Spp (Candida glabrata, Candida krusei) at pH 5.8
Outline: (§7)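 Inocula were 10³/mL, pre-grown 18 h at 37 °C. MIC is the lowest concentration with no visible growth versus a blank at 24 h, 37 °C. The mean MIC is ΣMICi over the strain number; MIC50/MIC90 are also reported.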

Candida [21] = test: Tested In vitro for antifungal activity against candida Spp (Candida glabrata, Candida krusei) at pH 7.2; outline: as §7
Candida albicans [22] = test: Tested In vitro for antifungal activity at pH 5.8
Candida albicans [23] = test: In vitro antifungal activity against 40 strains at pH 5.8,(percent of resistant species at 256 ug/mL); outline: as §3
Candida [24] = test: Tested In vitro for antifungal activity against Candida species. at pH 7.2; (percent of resistant species at 256 ug/mL); outline: as §2
Candida albicans [25] = test: In vitro antifungal activity against 40 strains of Candida albicans at pH 7.2; (percent of resistant species (R) at 256 ug/mL); outline: as §3
Candida albicans [26] = test: In vitro antifungal activity against 40 strains of Candida albicans at pH 7.2; minimum inhibitory concentration; value ranges from <0.25 to 16; outline: as §1
Candida [27] = test: Tested In vitro for antifungal activity against Candida species. at pH 7.2; (range is from 0.5 to 1); outline: as §4
Candida [28] = test: Tested in vitro for antifungal activity against Candida species. at pH 5.8; value ranges from <0.25 to 0.25; outline: as §5
Candida [29] = test: Tested In vitro for antifungal activity against Candida species. at pH 7.2; outline: as §4
Candida albicans [30] = test: In vitro antifungal activity against 40 strains of Candida albicans at pH 5.8; value ranges from <0.25 to 8; outline: as §1

| SMILES | Resistance (Candida [2]) [%] | Resistance (Candida [3]) [%] | MIC (Candida albicans [4]) [mg/L] | MIC50 (Candida albicans [4]) [mg/L] | MIC90 (Candida albicans [4]) [mg/L] | Ratio [5] | Resistance (Candida albicans [6]) [%] | Resistance (Candida albicans [7]) [%] | MIC50 (Candida [9]) [mg/L] | MIC90 (Candida [9]) [mg/L] | MIC50 (Candida [10]) [mg/L] | MIC90 (Candida [10]) [mg/L] | Range (Candida [10]) [µg/mL] | MIC (Candida albicans [11]) [mg/L] | MIC50 (Candida albicans [11]) [mg/L] | MIC90 (Candida albicans [11]) [mg/L] | further results |
| --- | --- | --- | --- | --- | --- | --- | --- | --- | --- | --- | --- | --- | --- | --- | --- | --- | --- |
| Clc1ccc(-c2c[nH]cc2[C@@H](c2ccc(Cl)cc2Cl)n2cnnc2)cc1 | 100 | 100 | 128 (≈ 317 µM) | > 256 | > 256 | 49 | 94 | 77 | > 256 | > 256 | > 256 | > 256 | >256 | 165 (≈ 408 µM) | > 256 | > 256 | Range (Candida albicans [1]): >256 µg/mL; Range (Candida albicans [8]): >256 µg/mL; Range (Candida [9]): >256 µg/mL |
| Clc1ccc(-c2c[nH]cc2[C@@H](c2ccc(Cl)cc2Cl)n2cncn2)cc1 | 100 | 100 | 209 (≈ 519 µM) | > 256 | > 256 | 49 | 68 | 97 | > 256 | > 256 | > 256 | > 256 | >256 | 128 (≈ 317 µM) | > 256 | > 256 | Range (Candida albicans [12]): >256 µg/mL; Range (Candida albicans [13]): >256 µg/mL; Range (Candida [14]): >256 µg/mL |
| c1ccc(-c2ccc(C(c3ccccc3)n3ccnc3)cc2)cc1 (stereo not drawn) [BIFONAZOLE] | – | – | – | – | – | – | – | – | – | – | – | – | – | – | – | – | Resistance (Candida [15]): 0%; Range (Candida albicans [16]): 0.5 µg/mL; Resistance (Candida [17]): 0%; MIC (Candida albicans [18]): 2.44 mg/L (≈ 7.86 µM); MIC50 (Candida albicans [18]): 2 mg/L (≈ 6.44 µM); MIC90 (Candida albicans [18]): 4 mg/L (≈ 12.9 µM); Resistance (Candida albicans [19]): 0%; MIC (Candida [20]): 4 mg/L (≈ 12.9 µM); MIC50 (Candida [20]): 4 mg/L (≈ 12.9 µM); MIC90 (Candida [20]): 32 mg/L (≈ 103 µM); Range (Candida [20]): 2 µg/mL; MIC (Candida [21]): 4.16 mg/L (≈ 13.4 µM); MIC50 (Candida [21]): 4 mg/L (≈ 12.9 µM); MIC90 (Candida [21]): 8 mg/L (≈ 25.8 µM); Range (Candida [21]): 0.5 µg/mL; MIC (Candida albicans [22]): 5.85 mg/L (≈ 18.8 µM); MIC50 (Candida albicans [22]): 2 mg/L (≈ 6.44 µM); MIC90 (Candida albicans [22]): 4 mg/L (≈ 12.9 µM); Range (Candida albicans [22]): 1 µg/mL; Resistance (Candida albicans [23]): 0% |
| Clc1ccc(COC(Cn2ccnc2)c2ccc(Cl)cc2Cl)c(Cl)c1 (stereo not drawn) [MICONAZOLE] | 0 | – | 0.57 (≈ 1.37 µM) | 0.5 (≈ 1.2 µM) | 2 (≈ 4.81 µM) | – | 0 | – | 0.5 (≈ 1.2 µM) | 8 (≈ 19.2 µM) | – | – | – | 1.16 (≈ 2.79 µM) | 0.5 (≈ 1.2 µM) | 2 (≈ 4.81 µM) | Resistance (Candida [24]): 0%; Resistance (Candida albicans [25]): 0%; Range (Candida albicans [26]): 16 µg/mL; Range (Candida [27]): 1 µg/mL; Range (Candida [28]): <0.25 µg/mL; MIC (Candida [29]): 0.83 mg/L (≈ 1.99 µM); MIC50 (Candida [29]): 1 mg/L (≈ 2.4 µM); MIC90 (Candida [29]): 1 mg/L (≈ 2.4 µM); MIC (Candida [9]): 0.156 mg/L (≈ 0.375 µM); Range (Candida albicans [30]): < 8 µg/mL |

From ChEMBL document CHEMBL1135477, “Antifungal agents. 10. New derivatives of 1-[(aryl)[4-aryl-1H-pyrrol-3-yl]methyl]-1H-imidazole, synthesis, anti-candida activity, and quantitative structure-analysis relationship studies” (J Med Chem, 2002)
